Measured values pooled from the literature.
Protocols differ between the studies behind these lines.
CA2: Carbonic anhydrase 2 (CA2, Homo sapiens, UniProt P00918)
OPRD1: Delta-type opioid receptor (OPRD1, Homo sapiens, UniProt P41143)

The Ki of `COc1ccc2[nH]c(C)c(CC[N+](C)(C)C)c2c1` is reported as roughly 2.6 µM (5-hydroxytryptamine receptor 3A (HTR3A, Homo sapiens, UniProt P46098); ligand displacement, radioligand).
With `COc1ccc(S(=O)(=O)Oc2ccc(C=NNC(=O)c3ccc(F)cc3)cc2OC)cc1` the IC50 was 0.0232 µM (CA2; enzyme activity, inhibitor, absorbance).
`CS(=O)(=O)c1ccc(C(=O)N[C@H]2CC[C@@]3(O)[C@H]4Cc5ccc(O)c6c5[C@@]3(CCN4CC3CC3)[C@H]2O6)s1` has a Ki of 0.027 µM (OPRD1; ligand displacement, radioligand; cell membranes).
With `COc1ccc(S(=O)(=O)Oc2cc(OC)ccc2C=NNC(=O)c2ccc(F)cc2)cc1` the IC50 was 0.141 µM (CA2; enzyme activity, inhibitor, absorbance).
`COC(=O)c1cc(N(C)C(=O)c2ccn3ncc(-c4ccc(C(=O)O)cc4)c3c2)ccc1Cl` has an IC50 of greater than 30 µM (Receptor tyrosine-protein kinase erbB-2 (ERBB2, Homo sapiens, UniProt P04626); enzyme activity, inhibitor).
`O=C1CCc2ccccc2O1` gave a Ki of 8.9 µM (Carbonic anhydrase (Vibrio cholerae serotype O1, UniProt Q9KMP6); enzyme activity, inhibitor, stopped-flow).
`O=C(N[C@H]1CC[C@@]2(O)[C@H]3Cc4ccc(O)c5c4[C@@]2(CCN3CC2CC2)[C@H]1O5)c1ccc(F)s1` has a Ki of 0.0314 µM (OPRD1; ligand displacement, radioligand; cell membranes).
With `CNC(=O)c1ccc(-c2cnn3ccc(C(=O)N(C)c4ccc(Cl)c(C(=O)OC)c4)cc23)cc1` the IC50 was greater than 30 µM (Tyrosine-protein kinase ABL1 (ABL1, Homo sapiens, UniProt P00519); enzyme activity, inhibitor).
